Calls of active or inactive are those of the source. No cut-off for these calls is given here.
Tests used:
[1] = molecular target: T1, Signal transducer and activator of transcription 3 (Homo sapiens, UniProt P40763); test: Binding affinity to STAT3 (unknown origin)
[2] = Antiproliferative activity against human MOLM16 cells assessed as reduction in cell viability incubated for 4 days by cell-titer glo luminescent assay; type: functional, cell-based; conditions: MOLM16, 96 h
Procedure, shortened: (§1)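 Viability assay: cells incubated with serially diluted compounds for 4 days, viability read by CellTiter-Glo luminescence; IC50 from concentration–response.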

[3] = molecular target: T2, Protein cereblon/Signal transducer and activator of transcription 2 (Homo sapiens) (UniProt Q96SW2+P52630); test: Protac activity at CRBN/STAT2 in human MOLM16 cells assessed as degradation of STAT2 at 10 uM incubated for 4 hrs by Western blot analysis; type: cell-based
Procedure, shortened: (§2)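 Molm-16 cells treated 4 h with test compound at 0.01–10 μM, or control compounds at 10 μM. Lysates separated by SDS–PAGE, transferred to PVDF, blocked 1 h in 5% blocker/TBST, probed for each STAT protein, and detected by chemiluminescence.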

[4] = molecular target: T3, Protein cereblon/Signal transducer and activator of transcription 3 (Homo sapiens, UniProt P40763+Q96SW2); test: Protac activity at CRBN/STAT3 in human SUDHL1 cells assessed as degradation of STAT3 at 10 uM incubated for 18 hrs by Western blot analysis; type: cell-based
Procedure, shortened: (§3)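 SU-DHL-1 cells treated 18 h with test compound at 0.01–10 μM, or control compounds at 10 μM. Lysates separated by SDS–PAGE, transferred to PVDF, blocked 1 h in 5% blocker/TBST, probed for each STAT protein, and detected by chemiluminescence.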
Target sequence in this assay (P40763 2-770 limits assumed): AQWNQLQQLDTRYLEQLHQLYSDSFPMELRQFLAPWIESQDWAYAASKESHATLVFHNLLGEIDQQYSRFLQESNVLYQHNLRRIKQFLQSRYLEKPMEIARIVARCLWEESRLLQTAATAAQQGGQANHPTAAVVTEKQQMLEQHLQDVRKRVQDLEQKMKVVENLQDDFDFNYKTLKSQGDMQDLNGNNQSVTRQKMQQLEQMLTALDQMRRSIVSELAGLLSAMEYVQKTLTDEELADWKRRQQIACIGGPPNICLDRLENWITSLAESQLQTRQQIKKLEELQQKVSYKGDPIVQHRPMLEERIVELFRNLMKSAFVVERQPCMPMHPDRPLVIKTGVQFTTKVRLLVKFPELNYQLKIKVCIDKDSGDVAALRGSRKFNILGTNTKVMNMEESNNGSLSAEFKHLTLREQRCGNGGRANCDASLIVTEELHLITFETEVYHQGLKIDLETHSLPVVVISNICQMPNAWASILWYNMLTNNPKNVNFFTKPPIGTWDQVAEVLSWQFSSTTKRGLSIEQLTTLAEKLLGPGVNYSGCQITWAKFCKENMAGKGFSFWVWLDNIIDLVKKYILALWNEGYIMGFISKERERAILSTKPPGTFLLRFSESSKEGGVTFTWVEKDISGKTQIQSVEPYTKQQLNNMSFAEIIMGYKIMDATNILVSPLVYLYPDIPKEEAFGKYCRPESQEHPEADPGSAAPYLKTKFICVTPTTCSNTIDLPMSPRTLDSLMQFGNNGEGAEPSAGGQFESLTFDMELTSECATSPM
Target sequence in this assay (Q96SW2 whole entry partner): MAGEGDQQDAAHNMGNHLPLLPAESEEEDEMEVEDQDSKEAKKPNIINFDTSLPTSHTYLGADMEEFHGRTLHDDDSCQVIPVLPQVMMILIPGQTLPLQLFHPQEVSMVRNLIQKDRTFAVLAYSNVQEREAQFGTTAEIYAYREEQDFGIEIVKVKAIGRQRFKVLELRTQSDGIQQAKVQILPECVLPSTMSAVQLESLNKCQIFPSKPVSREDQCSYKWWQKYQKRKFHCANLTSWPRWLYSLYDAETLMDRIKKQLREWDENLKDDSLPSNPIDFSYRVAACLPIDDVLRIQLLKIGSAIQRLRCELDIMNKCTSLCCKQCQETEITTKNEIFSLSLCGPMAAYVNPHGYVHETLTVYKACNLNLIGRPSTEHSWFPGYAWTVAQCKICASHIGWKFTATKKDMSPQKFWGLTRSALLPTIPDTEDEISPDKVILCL

[5] = molecular target: T4, Protein cereblon/Signal transducer and activator of transcription 5B (Homo sapiens) (UniProt P51692+Q96SW2); test: Protac activity at CRBN/STAT5B in human SUDHL1 cells assessed as degradation of STAT5B at 10 uM incubated for 18 hrs by Western blot analysis; type: cell-based; procedure, shortened: as §3
[6] = molecular target: T5, Protein cereblon/Signal transducer and activator of transcription 1-alpha/beta (Homo sapiens) (UniProt P42224+Q96SW2); test: Protac activity at CRBN/STAT1 in human MOLM16 cells assessed as degradation of STAT1 at 10 uM incubated for 4 hrs by Western blot analysis; type: cell-based; procedure, shortened: as §2
[7] = molecular target: T6, Protein cereblon/Signal transducer and activator of transcription 4 (Homo sapiens) (UniProt Q96SW2+Q14765); test: Protac activity at CRBN/STAT4 in human SUDHL1 cells assessed as degradation of STAT4 at 10 uM incubated for 18 hrs by Western blot analysis; type: cell-based; procedure, shortened: as §3
[8] = molecular target: T7, Protein cereblon/Signal transducer and activator of transcription 5A (Homo sapiens) (UniProt P42229+Q96SW2); test: Protac activity at CRBN/STAT5A in human SUDHL1 cells assessed as degradation of STAT5A at 10 uM incubated for 18 hrs by Western blot analysis; type: cell-based; procedure, shortened: as §3
[9] = molecular target: T2, Protein cereblon/Signal transducer and activator of transcription 2 (Homo sapiens); test: Protac activity at CRBN/STAT2 in human SUDHL1 cells assessed as degradation of STAT2 at 10 uM incubated for 18 hrs by Western blot analysis; type: cell-based; procedure, shortened: as §3
[10] = molecular target: T4, Protein cereblon/Signal transducer and activator of transcription 5B (Homo sapiens); test: Protac activity at CRBN/STAT5B in human MOLM16 cells assessed as degradation of STAT5B at 10 uM incubated for 4 hrs by Western blot analysis; type: cell-based; procedure, shortened: as §2
[11] = molecular target: T6, Protein cereblon/Signal transducer and activator of transcription 4 (Homo sapiens); test: Protac activity at CRBN/STAT4 in human MOLM16 cells assessed as degradation of STAT4 at 10 uM incubated for 4 hrs by Western blot analysis; type: cell-based; procedure, shortened: as §2
[12] = molecular target: T3, Protein cereblon/Signal transducer and activator of transcription 3; test: Protac activity at CRBN/STAT3 in human SUDHL1 cells assessed as degradation of phosphorylated STAT3 Y705 upto 10 uM incubated for 16 hrs by Western blot analysis; type: cell-based
Target sequence in this assay (P40763 2-770 limits assumed): as the sequence (P40763 2-770 limits assumed) above
Target sequence in this assay (Q96SW2 whole entry partner): as the sequence (Q96SW2 whole entry partner) above

[13] = molecular target: T5, Protein cereblon/Signal transducer and activator of transcription 1-alpha/beta (Homo sapiens); test: Protac activity at CRBN/STAT1 in human SUDHL1 cells assessed as degradation of STAT1 at 10 uM incubated for 18 hrs by Western blot analysis; type: cell-based; procedure, shortened: as §3
[14] = molecular target: T3, Protein cereblon/Signal transducer and activator of transcription 3; test: Protac activity at CRBN/STAT3 in human MOLM16 cells assessed as degradation of STAT3 up to 10 uM incubated for 4 hrs by Western blot analysis; type: cell-based
Procedure, shortened: (§4)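 Molm-16 cells treated 4 h with serially diluted compound. Lysates immunoblotted (SDS–PAGE, PVDF, 5% blocker/TBST, chemiluminescence) for total STAT3 and pSTAT3 Y705. DC50 taken as the concentration reducing total STAT3 by 50%.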
Target sequence in this assay (P40763 2-770 limits assumed): as the sequence (P40763 2-770 limits assumed) above
Target sequence in this assay (Q96SW2 whole entry partner): as the sequence (Q96SW2 whole entry partner) above

[15] = tested on: SU-DHL-1; test: Antiproliferative activity against human SUDHL1 cells assessed as reduction in cell viability incubated for 4 days by cell-titer glo luminescent assay; type: functional, cell-based; conditions: SU-DHL-1, 96 h; procedure, shortened: as §1
[16] = molecular target: T3, Protein cereblon/Signal transducer and activator of transcription 3; test: Protac activity at CRBN/STAT3 in human SUDHL1 cells assessed as degradation of STAT3 upto 10 uM incubated for 16 hrs by Western blot analysis; type: cell-based
Target sequence in this assay (P40763 2-770 limits assumed): as the sequence (P40763 2-770 limits assumed) above
Target sequence in this assay (Q96SW2 whole entry partner): as the sequence (Q96SW2 whole entry partner) above

[17] = molecular target: T8, Protein cereblon/Signal transducer and activator of transcription 6 (Homo sapiens) (UniProt P42226+Q96SW2); test: Protac activity at CRBN/STAT6 in human MOLM16 cells assessed as degradation of STAT6 at 10 uM incubated for 4 hrs by Western blot analysis; type: cell-based; procedure, shortened: as §2
[18] = molecular target: T3, Protein cereblon/Signal transducer and activator of transcription 3; test: Protac activity at CRBN/STAT3 in human MOLM16 cells assessed as degradation of STAT3 incubated for 4 hrs by Western blot analysis; type: cell-based; procedure, shortened: as §4
[19] = molecular target: T8, Protein cereblon/Signal transducer and activator of transcription 6 (Homo sapiens); test: Protac activity at CRBN/STAT6 in human SUDHL1 cells assessed as degradation of STAT6 at 10 uM incubated for 18 hrs by Western blot analysis; type: cell-based
Procedure, shortened: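 SU-DHL-1 cells exposed to compound over 0.01–10 μM, or controls at 10 μM, for 18 h. Lysates separated by SDS–PAGE and transferred to PVDF. Membranes blocked 1 h in 5% blocker/TBST, probed with primary then secondary antibodies, and developed by chemiluminescence for STAT1, STAT2, STAT4, STAT5A/B, STAT6 and STAT3.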

[20] = molecular target: T3, Protein cereblon/Signal transducer and activator of transcription 3; test: Protac activity at CRBN/STAT3 in human MOLM16 cells assessed as degradation of STAT3 at 10 uM incubated for 4 hrs by Western blot analysis; type: cell-based; procedure, shortened: as §2
Target sequence in this assay (P40763 2-770 limits assumed): as the sequence (P40763 2-770 limits assumed) above
Target sequence in this assay (Q96SW2 whole entry partner): as the sequence (Q96SW2 whole entry partner) above

[21] = molecular target: T3, Protein cereblon/Signal transducer and activator of transcription 3; test: Protac activity at CRBN/STAT3 in human SUDHL1 cells assessed as degradation of STAT3 incubated for 16 hrs by Western blot analysis; type: cell-based
[22] = molecular target: T7, Protein cereblon/Signal transducer and activator of transcription 5A (Homo sapiens); test: Protac activity at CRBN/STAT5A in human MOLM16 cells assessed as degradation of STAT5A at 10 uM incubated for 4 hrs by Western blot analysis; type: cell-based; procedure, shortened: as §2
[23] = molecular target: T3, Protein cereblon/Signal transducer and activator of transcription 3; test: Protac activity at CRBN/STAT3 in human SUDHL1 cells assessed as degradation of phosphorylated STAT3 Y705 upto 5 uM incubated for 16 hrs by Western blot analysis; type: cell-based
Target sequence in this assay (P40763 2-770 limits assumed): as the sequence (P40763 2-770 limits assumed) above
Target sequence in this assay (Q96SW2 whole entry partner): as the sequence (Q96SW2 whole entry partner) above

[24] = molecular target: T3, Protein cereblon/Signal transducer and activator of transcription 3; test: Protac activity at CRBN/STAT3 in human SUDHL1 cells assessed as degradation of STAT3 upto 5 uM incubated for 16 hrs by Western blot analysis; type: cell-based
[25] = molecular target: T3, Protein cereblon/Signal transducer and activator of transcription 3; test: Protac activity at CRBN/STAT3 in human MOLM16 cells assessed as degradation of phosphorylated STAT3 Y705 at 1 uM incubated for 4 hrs by Western blot analysis; type: cell-based; procedure, shortened: as §4
[26] = molecular target: T1, Signal transducer and activator of transcription 3; test: Binding affinity to recombinant human His/SUMO-tagged STAT3 (127 to 688 residues) expressed in Escherichia coli Rosetta (DE3) incubated for 1 hr by fluorescence polarization assay
[27] = molecular target: T3, Protein cereblon/Signal transducer and activator of transcription 3; test: Protac activity at CRBN/STAT3 in human MOLM16 cells assessed as degradation of STAT3 at 1 uM incubated for 4 hrs by Western blot analysis; type: cell-based; procedure, shortened: as §4
[28] = tested on: Mus musculus; test: In vivo degradation of STAT3 in CD1 mouse at 25 mg/kg, iv measured upto 48 hrs by Western blot analysis; type: functional, organism-based
Procedure, shortened: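 Female CD-1 mice given a single intravenous dose in 10% PEG400 + 90% PBS, or vehicle. Euthanized at set time points. Spleen harvested and lysates immunoblotted for STAT3.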

T7 sequence (P42229 whole entry, looked up): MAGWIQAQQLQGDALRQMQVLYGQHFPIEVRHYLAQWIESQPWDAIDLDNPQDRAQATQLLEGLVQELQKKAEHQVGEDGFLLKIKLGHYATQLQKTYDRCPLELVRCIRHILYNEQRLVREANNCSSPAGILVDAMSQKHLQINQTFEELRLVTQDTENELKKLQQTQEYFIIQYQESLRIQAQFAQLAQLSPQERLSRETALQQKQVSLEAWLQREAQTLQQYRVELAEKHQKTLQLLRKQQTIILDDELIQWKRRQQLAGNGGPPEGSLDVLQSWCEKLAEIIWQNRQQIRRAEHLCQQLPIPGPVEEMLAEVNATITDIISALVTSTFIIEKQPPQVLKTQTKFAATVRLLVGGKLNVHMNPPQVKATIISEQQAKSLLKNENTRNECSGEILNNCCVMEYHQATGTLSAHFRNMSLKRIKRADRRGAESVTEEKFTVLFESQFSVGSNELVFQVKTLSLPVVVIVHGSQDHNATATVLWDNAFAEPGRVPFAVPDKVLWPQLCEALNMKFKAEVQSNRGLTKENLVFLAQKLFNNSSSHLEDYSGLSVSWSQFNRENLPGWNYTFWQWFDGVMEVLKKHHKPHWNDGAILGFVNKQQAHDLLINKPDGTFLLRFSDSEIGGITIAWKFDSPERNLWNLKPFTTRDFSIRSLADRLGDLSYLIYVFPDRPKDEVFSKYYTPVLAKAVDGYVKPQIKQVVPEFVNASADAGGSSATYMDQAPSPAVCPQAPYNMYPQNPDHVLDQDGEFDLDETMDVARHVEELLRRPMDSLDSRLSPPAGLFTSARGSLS
T7 sequence (Q96SW2 whole entry, looked up): as the sequence (Q96SW2 whole entry partner) above
T4 sequence (P51692 whole entry, looked up): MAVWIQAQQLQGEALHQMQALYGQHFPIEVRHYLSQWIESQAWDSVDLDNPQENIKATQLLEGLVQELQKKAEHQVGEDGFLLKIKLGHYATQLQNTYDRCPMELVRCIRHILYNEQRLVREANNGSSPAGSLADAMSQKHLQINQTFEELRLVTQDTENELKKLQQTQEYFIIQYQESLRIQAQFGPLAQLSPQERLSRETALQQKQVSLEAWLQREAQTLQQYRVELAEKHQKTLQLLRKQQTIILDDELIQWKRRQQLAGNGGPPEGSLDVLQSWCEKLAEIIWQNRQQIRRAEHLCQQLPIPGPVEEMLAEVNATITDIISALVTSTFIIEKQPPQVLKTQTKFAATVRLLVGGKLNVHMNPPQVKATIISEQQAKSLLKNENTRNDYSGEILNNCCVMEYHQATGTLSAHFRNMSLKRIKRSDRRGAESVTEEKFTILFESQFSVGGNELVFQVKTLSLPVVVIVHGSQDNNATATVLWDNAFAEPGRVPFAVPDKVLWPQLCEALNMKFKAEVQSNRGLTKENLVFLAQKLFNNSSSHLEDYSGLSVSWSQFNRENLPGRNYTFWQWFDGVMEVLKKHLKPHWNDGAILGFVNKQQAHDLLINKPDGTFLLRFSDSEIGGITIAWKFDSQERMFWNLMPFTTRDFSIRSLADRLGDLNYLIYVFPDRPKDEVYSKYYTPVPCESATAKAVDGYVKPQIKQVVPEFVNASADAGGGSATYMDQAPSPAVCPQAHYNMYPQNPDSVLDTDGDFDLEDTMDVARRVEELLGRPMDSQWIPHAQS
T4 sequence (Q96SW2 whole entry, looked up): as the sequence (Q96SW2 whole entry partner) above
T1 sequence (P40763 whole entry): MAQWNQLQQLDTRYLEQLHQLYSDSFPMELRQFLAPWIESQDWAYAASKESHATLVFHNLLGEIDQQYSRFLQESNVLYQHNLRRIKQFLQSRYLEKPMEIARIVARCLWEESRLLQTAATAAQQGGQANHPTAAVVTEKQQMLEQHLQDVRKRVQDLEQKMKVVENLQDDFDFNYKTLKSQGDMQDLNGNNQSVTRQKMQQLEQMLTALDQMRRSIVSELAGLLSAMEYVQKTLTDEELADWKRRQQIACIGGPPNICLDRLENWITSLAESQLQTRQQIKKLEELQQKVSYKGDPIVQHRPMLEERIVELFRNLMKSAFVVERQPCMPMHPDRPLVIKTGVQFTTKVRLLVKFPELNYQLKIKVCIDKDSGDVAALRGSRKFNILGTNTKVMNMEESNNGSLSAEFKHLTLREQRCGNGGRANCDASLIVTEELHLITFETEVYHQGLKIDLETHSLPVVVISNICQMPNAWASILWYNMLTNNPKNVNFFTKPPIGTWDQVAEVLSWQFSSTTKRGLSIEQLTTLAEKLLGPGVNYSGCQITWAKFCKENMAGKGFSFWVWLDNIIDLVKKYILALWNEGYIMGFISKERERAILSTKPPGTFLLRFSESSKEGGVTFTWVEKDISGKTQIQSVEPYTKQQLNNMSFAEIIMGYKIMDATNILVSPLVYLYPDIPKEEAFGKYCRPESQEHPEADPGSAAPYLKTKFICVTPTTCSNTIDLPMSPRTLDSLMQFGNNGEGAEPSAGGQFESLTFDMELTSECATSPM

SMILES: NC(=O)CC[C@H](NC(=O)[C@@H]1CC[C@@H]2CCCC[C@H](NC(=O)c3cc4cc(CP(=O)(O)O)ccc4[nH]3)C(=O)N21)C(=O)NCc1ccccc1
- Ki [1]: 761 nM

SMILES: CN1C(=O)CCC(N2Cc3c(C#CCCCCCC(=O)N4CC[C@H]5CC[C@@H](C(=O)N[C@@H](CCC(N)=O)C(=O)NC(c6ccccc6)c6ccccc6)N5C(=O)[C@@H](NC(=O)c5cc6cc(C(F)(F)P(=O)(O)O)ccc6[nH]5)C4)cccc3C2=O)C1=O (stereo partly specified)
- IC50 [2]: 5210 nM
- Activity [3]: inactive
- Activity [4]: inactive
- Activity [5]: inactive
- Activity [6]: inactive
- Activity [7]: inactive
- Activity [8]: inactive
- Activity [9]: inactive
- Activity [10]: inactive
- Activity [11]: inactive
- Activity [12]: inactive
- Activity [13]: inactive
- Activity [14]: 0%
- IC50 [15]: > 10000 nM
- Activity [16]: inactive
- Activity [17]: inactive
- DC50 [18]: > 10000 nM
- Activity [19]: inactive
- Activity [20]: inactive
- DC50 [21]: > 10000 nM
- Activity [22]: inactive

SMILES: NC(=O)CC[C@H](NC(=O)[C@@H]1CC[C@@H]2CCN(C(=O)CCCCCC#Cc3cccc4c3C(=O)N(C3CCC(=O)NC3=O)C4=O)C[C@H](NC(=O)c3cc4cc(C(F)(F)P(=O)(O)O)ccc4[nH]3)C(=O)N21)C(=O)NC(c1ccccc1)c1ccccc1 (stereo partly specified)
- IC50 [2]: 582 nM
- Activity [23]: inactive
- Activity [24]: inactive
- IC50 [15]: > 10000 nM
- DC50 [18]: 3540 nM
- DC50 [21]: > 10000 nM

SMILES: CC(=O)N1CC[C@H]2CC[C@@H](C(=O)N[C@@H](CCC(N)=O)C(=O)NC(c3ccccc3)c3ccccc3)N2C(=O)[C@@H](NC(=O)c2cc3cc(C(F)(F)P(=O)(O)O)ccc3[nH]2)C1
- IC50 [2]: 6450 nM
- Activity [3]: inactive
- Activity [4]: inactive
- Activity [5]: inactive
- Activity [25]: inactive
- Activity [6]: inactive
- Activity [7]: inactive
- Activity [8]: inactive
- Activity [9]: inactive
- Activity [10]: inactive
- Ki [26]: 14 nM
- Activity [11]: inactive
- Activity [12]: inactive
- Activity [13]: inactive
- IC50 [15]: > 10000 nM
- Activity [16]: inactive
- Activity [17]: inactive
- DC50 [18]: > 10000 nM
- Activity [19]: inactive
- Activity [27]: inactive
- Activity [20]: inactive
- DC50 [21]: > 10000 nM
- Activity [22]: inactive

SMILES: NC(=O)CC[C@H](NC(=O)[C@@H]1CC[C@@H]2CCN(C(=O)NCCCCC#Cc3cccc4c3CN(C3CCC(=O)NC3=O)C4=O)C[C@H](NC(=O)c3cc4cc(C(F)(F)P(=O)(O)O)ccc4[nH]3)C(=O)N21)C(=O)NC(c1ccccc1)c1ccccc1 (stereo partly specified)
- IC50 [2]: 91 nM
- IC50 [15]: 430 nM
- DC50 [18]: 50 nM
- Activity [28]: Active
- DC50 [21]: 11 nM

— ChEMBL document CHEMBL4354826, “Structure-Based Discovery of SD-36 as a Potent, Selective, and Efficacious PROTAC Degrader of STAT3 Protein” (J Med Chem, 2019)
